The values below come from ChEMBL document CHEMBL4052630, “Design, synthesis and evaluation of scutellarein-O-acetamidoalkylbenzylamines as potential multifunctional agents for the treatment of Alzheimer's disease” (Eur J Med Chem, 2017).

Series [1] has as its system Mus musculus. The series is described as follows: Reversal of scopolamine-induced memory impairment in po dosed Kunming mouse assessed as increase in step-down latency time administered 60 mins prior to training trial followed by scopolamine challenge at 30 mins post dose measured 24 hrs after training trial by passive avoidance test. The format is functional, organism-based. The essentials:
(§1)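 Kunming mice, 18–22 g, six weeks old, either sex; 10 per group. Oral dosing 1 h before training (test compound 3.67, 7.33, 22 mg/kg; donepezil 5.0 mg/kg), scopolamine 3 mg/kg i.p. 30 min later. Training: 0.5 mA, 2 s foot shock on stepping off the block. Step-down latency measured 24 h later. Mean ± SEM.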

Series [2] concerns the target Amyloid-beta precursor protein (Homo sapiens) (UniProt P05067). The series is described as follows: Inhibition of amyloid beta (1 to 42) (unknown origin) self aggregation at 12.5 uM after 24 hrs by ThT-based fluorometric method relative to control. The method in brief:
(§2)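 Aβ1-42 (25 µM final) incubated 24 h at 37 °C with or without compound (1-50 µM) in 50 mM phosphate buffer pH 7.4. Thioflavin T (5 µM in glycine-NaOH pH 8.5) then added, fluorescence read at ex 446/em 490 nm. Inhibition = (1-IFi/IFc)×100 after background subtraction. Run in triplicate.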

For series [3] the target is unchanged. Put plainly: Inhibition of amyloid beta (1 to 42) (unknown origin) self-induced aggregation after 24 hrs by ThT-based fluorometric method. The essentials: as §2
Series [4] concerns the target Acetylcholinesterase (Homo sapiens, UniProt P22303). Put plainly: Inhibition of human erythrocyte AChE induced amyloid beta (1 to 40) aggregation after 24 hrs by ThT-based fluorometric method. The essentials: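 HFIP-pretreated Aβ1-40 (230 µM final) co-incubated 24 h at room temperature with human AChE (2.3 µM; Aβ/AChE 100:1) ± compound in sodium phosphate buffer pH 8.0. Then 5 µM thioflavin T in glycine-NaOH pH 8.5 was added and read at ex 446/em 490 nm. Triplicate. % inhibition calculated from fluorescence with/without inhibitor, each minus its blank (Aβ alone, AChE alone, Aβ+inhibitor).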

The species entered for series [5] is Rattus norvegicus. The series is described as follows: Selectivity index, ratio of IC50 for rat serum BuChE to IC50 for rat cortex homogenate AChE. The method in brief: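 Modified Ellman assay. AChE from 5% rat cortex homogenate, pre-incubated 5 min with iso-OMPA (4.0 mmol/L). BuChE from 25% rat serum. Enzyme incubated with compound (<1% DMSO) and acetyl- or butyrylthiocholine iodide (1 mmol/L) in phosphate buffer pH 7.4 for 15 min at 37 °C. DTNB added, read at 405 nm. IC50 from 3 independent experiments. Index = BuChE IC50/AChE IC50.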

Series [6] has as its system Mus musculus. The series is described as follows: Reversal of scopolamine-induced memory impairment in Kunming mouse assessed as step-down latency time at 22 mg/kg, po administered 60 mins prior to training trial followed by scopolamine challenge at 30 mins post dose measured 24 hrs after training trial by passive avoidance test. The format is functional. The essentials: as §1

Series [7] is described as follows: Cytotoxicity against human SH-SY5Y cells assessed as cell viability at 100 uM after 24 hrs by MTT assay relative to control. Type of series: cell-based. Conditions: read-out: Activity. The essentials:
(§3)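 SH-SY5Y cells grown in DMEM with 10% FBS at 37 °C, 5% CO2, seeded 4 × 10^4 cells/well and incubated 24 h. Compounds given at 1, 10 and 100 µM (1% DMSO final) for 24 h. MTT (5 mg/ml) added for 4 h, cells lysed overnight in DMF/SDS, absorbance read at 590 nm against control. Three independent experiments.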

Series [8] is described as follows: Metal chelating activity assessed as disaggregation of Cu2+ induced amyloid beta (1 to 42) fibrils at 25 uM treated for 24 hrs post Cu2+ treatment for 24 hrs by ThT-based fluorometric method relative to control. The method in brief: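 Fibrils preformed from Aβ1-42 (25 µM) plus Cu2+ (25 µM) in 20 mM HEPES pH 6.6, 150 mM NaCl, 24 h at 37 °C. Compound (25 µM) then added for another 24 h at 37 °C. Thioflavin T (5 µM, glycine-NaOH pH 8.5) fluorescence read at ex 446/em 490 nm. Triplicate.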

Series [9] can be described thus: Metal chelating activity assessed as compound-Zn2+ complex formation by measuring shift in maximum absorption wavelength at 37.5 uM after 30 mins by UV-vis spectrophotometric method. The method in brief: (§4)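 UV absorption scanned from 200 to 600 nm after 30 min at room temperature in methanol. Compound and each metal salt (CuCl2, ZnCl2, AlCl3, FeSO4) were at 37.5 µM final. Spectra compared with and without metal.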

Series [10] addresses Amyloid-beta precursor protein (Homo sapiens) (UniProt P05067). Put plainly: Inhibition of amyloid beta (1 to 42) (unknown origin) self aggregation at 25 uM after 24 hrs by ThT-based fluorometric method relative to control. The essentials: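 Aβ1-42 (25 µM final) incubated at 37 °C for 24 h ± compound in 50 mM phosphate buffer pH 7.4, with DMSO stocks diluted in buffer. Then 5 µM thioflavin T in 50 mM glycine-NaOH pH 8.5 was added and read at ex 446/em 490 nm. Run in triplicate. % inhibition = (1−IFi/IFc)×100 after background subtraction.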

Series [11] can be described thus: Metal chelating activity assessed as compound-Fe2+ complex formation by measuring shift in maximum absorption wavelength at 37.5 uM after 30 mins by UV-vis spectrophotometric method. The method in brief:
as §4

Series [12] concerns PC-12. Put plainly: Neuroprotective activity against H2O2 induced cell injury in rat PC12 cells assessed as cell viability at 1 uM preincubated for 24 hrs followed by incubation with H2O2 for 2 hrs measured after 24 hrs by MTT assay (reference value: 43.9%). The format is functional. The settings on record: read-out: Activity. The method in brief: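 PC12 cells in phenol-red-free DMEM with 10% FCS, plated at 10^5 cells/well. Cells preincubated 24 h with compound (1.0 or 10.0 µM; dissolved in 2% DMSO, diluted in PBS), then exposed to H2O2 100 µM for 2 h. Medium replaced; viability assessed 24 h later by MTT (4 h, 37 °C), lysis in DMF/SDS, A590.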

Series [13] deals with Acetylcholinesterase (Electrophorus electricus) (UniProt O42275). The series is described as follows: Mixed type inhibition of electric eel AChE at 10 to 40 nM preincubated for 15 mins followed by varying levels of acetylthiocholine substrate addition by Lineweaver-Burk plot analysis. The essentials: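 Electric eel AChE (10 µL of 0.5 U/mL) in 0.1 M phosphate pH 8.0 with DTNB, pre-incubated 15 min at 37 °C with three inhibitor concentrations. Acetylthiocholine added at 0.1–0.4 mM and hydrolysis read at 412 nm, with an inhibitor-free control. Lineweaver-Burk plots by weighted least squares; slopes replotted against inhibitor concentration.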
Sequence of Acetylcholinesterase (Electrophorus electricus) (O42275 24-633 limits assumed): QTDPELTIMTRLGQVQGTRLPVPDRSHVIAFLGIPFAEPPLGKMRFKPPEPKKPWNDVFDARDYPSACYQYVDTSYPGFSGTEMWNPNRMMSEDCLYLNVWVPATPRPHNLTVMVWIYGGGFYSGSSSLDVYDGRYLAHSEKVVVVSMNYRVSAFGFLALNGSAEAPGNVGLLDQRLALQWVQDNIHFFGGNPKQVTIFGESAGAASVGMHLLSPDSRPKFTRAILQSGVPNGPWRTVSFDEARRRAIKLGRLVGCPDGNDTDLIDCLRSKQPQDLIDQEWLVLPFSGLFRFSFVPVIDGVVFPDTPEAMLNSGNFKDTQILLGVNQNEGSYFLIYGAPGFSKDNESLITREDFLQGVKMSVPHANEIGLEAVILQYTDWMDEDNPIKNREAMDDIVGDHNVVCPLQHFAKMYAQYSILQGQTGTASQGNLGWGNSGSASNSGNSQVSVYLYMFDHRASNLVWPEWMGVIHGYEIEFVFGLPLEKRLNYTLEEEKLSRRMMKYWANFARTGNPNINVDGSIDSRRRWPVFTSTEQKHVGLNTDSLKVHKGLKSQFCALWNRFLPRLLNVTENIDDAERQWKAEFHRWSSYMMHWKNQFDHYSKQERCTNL

Series [14] is described as follows: Metal chelating activity assessed as compound-Cu2+ complex formation by measuring red shift at 37.5 uM after 30 mins by UV-vis spectrophotometric method. The essentials: as §4
Series [15] relates to SH-SY5Y. Put plainly: Cytotoxicity against human SH-SY5Y cells assessed as reduction in cell viability up to 10 uM after 24 hrs by MTT assay. The format is cell-based. The method in brief:
as §3
Background: Tetrazolium dyes change colour on reduction, which living cells bring about.

Series [16] can be described thus: Solubility of the compound in DMEM in presence of 10% FBS. The format is physicochemical.

What is called inhibition is the share of the control response that was lost under treatment.

The source made the active and inactive calls. No cut-off for these calls is given here.

Sequence of Amyloid-beta precursor protein (Homo sapiens) (P05067 whole entry): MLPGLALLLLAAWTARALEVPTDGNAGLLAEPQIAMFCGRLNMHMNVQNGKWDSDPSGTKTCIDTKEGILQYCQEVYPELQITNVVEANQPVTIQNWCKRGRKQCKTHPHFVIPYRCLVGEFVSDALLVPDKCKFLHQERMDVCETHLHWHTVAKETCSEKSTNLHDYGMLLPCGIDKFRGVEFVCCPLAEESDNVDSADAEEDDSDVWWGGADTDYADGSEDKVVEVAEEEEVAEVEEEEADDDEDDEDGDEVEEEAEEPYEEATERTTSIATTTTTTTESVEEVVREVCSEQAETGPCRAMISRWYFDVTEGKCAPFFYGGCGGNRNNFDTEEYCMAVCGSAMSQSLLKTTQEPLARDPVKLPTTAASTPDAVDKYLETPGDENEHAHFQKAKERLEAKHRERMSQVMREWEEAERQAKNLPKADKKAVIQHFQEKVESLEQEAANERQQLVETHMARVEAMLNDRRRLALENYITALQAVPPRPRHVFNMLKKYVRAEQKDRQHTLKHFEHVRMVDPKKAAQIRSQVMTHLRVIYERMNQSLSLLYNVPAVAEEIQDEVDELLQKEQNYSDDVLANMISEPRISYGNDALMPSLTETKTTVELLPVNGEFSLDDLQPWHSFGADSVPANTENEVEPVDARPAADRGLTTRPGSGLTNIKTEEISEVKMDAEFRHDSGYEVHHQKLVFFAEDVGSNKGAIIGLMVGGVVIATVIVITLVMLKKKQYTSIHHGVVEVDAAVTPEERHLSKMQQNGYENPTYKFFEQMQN
Sequence of Acetylcholinesterase (P22303 whole entry): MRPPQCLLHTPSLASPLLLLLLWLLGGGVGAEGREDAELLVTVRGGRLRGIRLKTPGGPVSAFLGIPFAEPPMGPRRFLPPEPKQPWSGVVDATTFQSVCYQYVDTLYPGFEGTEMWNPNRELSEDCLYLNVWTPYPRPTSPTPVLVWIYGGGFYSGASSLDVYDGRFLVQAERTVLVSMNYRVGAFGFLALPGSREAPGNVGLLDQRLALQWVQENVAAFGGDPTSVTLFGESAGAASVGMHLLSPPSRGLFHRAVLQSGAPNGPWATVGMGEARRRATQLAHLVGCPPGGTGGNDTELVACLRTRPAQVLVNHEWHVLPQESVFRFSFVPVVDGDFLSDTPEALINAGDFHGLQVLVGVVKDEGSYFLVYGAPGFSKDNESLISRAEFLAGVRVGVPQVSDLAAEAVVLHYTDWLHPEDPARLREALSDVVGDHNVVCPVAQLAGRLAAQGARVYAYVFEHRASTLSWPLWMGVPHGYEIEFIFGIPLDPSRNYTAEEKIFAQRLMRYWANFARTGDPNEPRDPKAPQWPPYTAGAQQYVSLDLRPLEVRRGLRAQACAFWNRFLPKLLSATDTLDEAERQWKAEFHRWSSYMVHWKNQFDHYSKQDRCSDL

As for `CCN(CCCCNC(=O)COc1ccc(-c2cc(=O)c3c(O)c(OC)c(OC)cc3o2)cc1)Cc1ccccc1OC`, the Activity entry in series [1] was “Dose-dependent effect”; in series [8], 66.3%; in [15], “Non-Toxic”. For the same molecule, the inhibition was 43.6% in series [2], “Dose-dependent effect” in series [3], “Dose-dependent effect” in [4] and 57.1% in series [10]. In addition, the Ratio IC50 in series [5] was > 9800. Also, the Time in series [6] is 176.4 s. Moreover, in [7], the viability at 24 h, 100 µM came out at 82.4%. In addition, the result in series [9] and in series [11] was inactive. In addition, the viability at 1 µM in series [12] is 67.6%. Besides, the inhibition entry in series [13] was “Active”. For the same molecule, the outcome in [14] was Active. In series [16], the solubility entry is given as “Insoluble”.
